From ChEMBL document CHEMBL1781963, “Discovery of novel hepatoselective HMG-CoA reductase inhibitors for treating hypercholesterolemia: a bench-to-bedside case study on tissue selective drug distribution” (Bioorg Med Chem Lett, 2011) come the findings set out here.

Series [1] is described as follows: Ratio of fAUC (0 to 24 hrs) in liver to plasma in Sprague-Dawley rat at 10 mg/kg, po. The format is ADME, organism-based. Also noted: dose 10 mg/kg, route oral. The following applies: liver and plasma. In short, it runs like this:
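Sprague-Dawley rats given a single oral dose (10 or 25 mg/kg). Free drug measured in liver and plasma at 0, 0.5, 1, 2, 3, 4, 7 and 24 h, n = 3/time point.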

Series [2] in a line: Drug excretion in human urine after 24 hrs. Type of series: ADME, tissue-based. The following applies: read-out: Activity. In short, it runs like this:
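Single ascending oral dose in healthy volunteers; the percentage of drug excreted in urine was measured at 24 h post dose.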

The nature of series [3]: Cmax in human plasma at 40 mg administered as single dose. Type of series: ADME, organism-based. Also noted: dose 40 mg. In short, it runs like this:
(§1)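 Phase 1 single ascending oral dose in healthy volunteers, about 5–6 subjects per dose. Total plasma drug Cmax and AUC(0-∞) were measured. Free-drug exposures were derived using plasma protein binding.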

Series [4] can be described thus: Cmax in human plasma at 320 mg administered as single dose. The format is ADME, organism-based. Also noted: dose 320 mg. The procedure, abridged:
as §1

A short description of series [5]: AUC (0 to infinity) in human plasma at 40 mg administered as single dose. The format is ADME, cell-free. Also noted: dose 40 mg, time infinity. The procedure, abridged: as §1
Series [6] concerns Plasma. Briefly: fCmax in human plasma at 40 mg administered as single dose. The format is ADME, cell-free. The procedure, abridged:
(§2)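 Phase 1 single ascending oral dose in healthy volunteers, with N per dose group. Total plasma Cmax and AUC(0-∞) were measured. Free-drug exposures were derived from these using plasma protein binding (human plasma fu measured at 0.5 μg/mL).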

Series [7] has as its system Plasma. Briefly: fAUC (0 to infinity) in human plasma at 40 mg administered as single dose. The format is ADME, cell-free. In short, it runs like this: as §2
Series [8] deals with Plasma. The experiment in a line: fAUC (0 to infinity) in human plasma at 10 mg administered as single dose. Type of series: ADME, cell-free. In short, it runs like this:
as §2

For series [9], the system named is Plasma. The experiment in a line: fAUC (0 to infinity) in human plasma at 240 mg administered as single dose. Type of series: ADME, cell-free. The procedure, abridged: as §2
The test system of series [10] is Homo sapiens. Briefly: Inhibition of HMG-CoA reductase in human assessed as decrease in AUC (0 to 24 hrs) of mevalonate level in plasma at 40 mg administered as single dose relative to control. The format is functional.
In series [11] the test system is Homo sapiens. The experiment in a line: Inhibition of HMG-CoA reductase in human assessed as decrease in AUC (0 to 72 hrs) of mevalonate level in plasma at 40 mg administered as single dose relative to control. The format is functional.
Series [12] deals with Homo sapiens. The experiment in a line: Inhibition of HMG-CoA reductase in human assessed as decrease in AUC (0 to 72 hrs) of mevalonate level in plasma at 120 mg administered as single dose relative to control. The format is functional.
For series [13], the target named is T1, 3-hydroxy-3-methylglutaryl-coenzyme A reductase (Rattus norvegicus, UniProt P51639).
T1 sequence (P51639 whole entry): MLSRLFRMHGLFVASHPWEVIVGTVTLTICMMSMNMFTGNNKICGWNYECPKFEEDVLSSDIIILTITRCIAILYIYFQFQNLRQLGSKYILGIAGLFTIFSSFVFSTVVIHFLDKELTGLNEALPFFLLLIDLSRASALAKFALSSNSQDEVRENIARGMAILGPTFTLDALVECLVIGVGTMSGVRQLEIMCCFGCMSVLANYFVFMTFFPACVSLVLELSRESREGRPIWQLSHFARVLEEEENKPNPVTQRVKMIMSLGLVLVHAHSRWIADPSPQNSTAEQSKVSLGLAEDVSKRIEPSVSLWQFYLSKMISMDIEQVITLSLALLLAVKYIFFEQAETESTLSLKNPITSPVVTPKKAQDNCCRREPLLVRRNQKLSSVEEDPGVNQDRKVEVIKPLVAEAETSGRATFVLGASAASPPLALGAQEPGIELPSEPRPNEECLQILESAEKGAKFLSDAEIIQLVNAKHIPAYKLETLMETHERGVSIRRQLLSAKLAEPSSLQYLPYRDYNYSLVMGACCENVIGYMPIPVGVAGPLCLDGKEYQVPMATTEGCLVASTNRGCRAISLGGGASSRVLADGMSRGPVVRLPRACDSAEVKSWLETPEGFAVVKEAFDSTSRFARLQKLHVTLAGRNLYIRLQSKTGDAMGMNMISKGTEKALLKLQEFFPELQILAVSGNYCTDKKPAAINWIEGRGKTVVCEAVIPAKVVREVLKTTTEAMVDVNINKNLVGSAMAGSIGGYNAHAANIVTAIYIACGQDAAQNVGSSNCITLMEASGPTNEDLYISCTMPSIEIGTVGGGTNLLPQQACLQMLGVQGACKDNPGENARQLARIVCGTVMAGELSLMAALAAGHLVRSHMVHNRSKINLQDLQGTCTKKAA
The experiment in a line: Inhibition of HMG-CoA reductase in Sprague-Dawley rat liver microsomes using [14C]HMG-CoA as substrate preincubated for 0.5 hrs before substrate addition measured after 0.75 hrs by beta scintillation counting. Also noted: species or system Microsome. The procedure, abridged:
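Enzyme inhibition was measured in an HMG-CoA reductase preparation from rat microsomes. IC50 is reported as mean ± SEM of n ≥ 2 independent determinations.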
A general note: Liver microsomes are a subcellular fraction often used to study metabolism.

In series [14] the test system is Rattus norvegicus. Briefly: fAUC (0 to 24 hrs) in rat at 1 mg/kg, iv. Also noted: dose 1 mg/kg, route intravenous. The format is ADME, organism-based. Particulars: in vivo. In short, it runs like this:
(§3)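 Rat and dog given 1 mg/kg iv, or po at 10 mg/kg (rat) or 5 mg/kg (dog). Plasma sampled to 24 h. AUC(0-24) as free drug using plasma protein binding values. Geometric mean of n = 2 animals/group; dog po n = 3 or n = 1.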

In series [15] the test system is Rattus norvegicus. Briefly: fAUC (0 to 24 hrs) in rat at 10 mg/kg, po. The format is ADME, organism-based. Also noted: dose 10 mg/kg, route oral. The following applies: in vivo. The procedure, abridged:
as §3

Series [16] relates to Canis familiaris. The experiment in a line: fAUC (0 to 24 hrs) in dog at 1 mg/kg, iv. The format is ADME, organism-based, Canis lupus familiaris. Also noted: dose 1 mg/kg, route intravenous. The following applies: in vivo. The procedure, abridged: as §3
Series [17] concerns Canis familiaris. Briefly: fAUC (0 to 24 hrs) in dog at 5 mg/kg, po. The format is ADME, organism-based, Canis lupus familiaris. Also noted: dose 5 mg/kg, route oral. The following applies: in vivo. In short, it runs like this:
as §3

Series [18] deals with Rattus norvegicus. The experiment in a line: fCmax in rat at 10 mg/kg, po. Type of series: ADME, organism-based. Also noted: dose 10 mg/kg, route oral. The following applies: in vivo. The procedure, abridged:
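Single po dose: rat 10 mg/kg (n = 2), dog 5 mg/kg (n = 1 or 3 animals). Values are geometric means. Cmax is given as free drug concentration using plasma protein binding values, which were determined at 0.5 μg/mL.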

The nature of series [19]: Systemic plasma clearance in rat at 1 mg/kg, iv. Type of series: ADME, organism-based. Also noted: dose 1 mg/kg, route intravenous. In short, it runs like this: as §3
A short description of series [20]: Systemic plasma clearance in dog at 1 mg/kg, iv. Also noted: dose 1 mg/kg, route intravenous. The format is ADME, organism-based, Canis lupus familiaris. The procedure, abridged:
as §3

Series [21] in a line: Half life in rat at 1 mg/kg, iv. Type of series: ADME, organism-based. Also noted: dose 1 mg/kg, route intravenous. The following applies: in vivo. The procedure, abridged: (§4)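 Intravenous 1 mg/kg dose in rat or dog. Terminal half-life was derived from plasma concentrations and is reported as the geometric mean of n = 2 animals per group.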
Series [22] in a line: Half life in dog at 1 mg/kg, iv. Type of series: ADME, organism-based, Canis lupus familiaris. Particulars: in vivo. Also noted: dose 1 mg/kg, route intravenous. The procedure, abridged: as §4
The nature of series [23]: Volume of distribution at steady state in rat at 1 mg/kg, iv. The format is ADME, organism-based. Particulars: in vivo, read-out: Vdss. Also noted: dose 1 mg/kg, route intravenous. The procedure, abridged:
as §3

The nature of series [24]: Volume of distribution at steady state in dog at 1 mg/kg, iv. Particulars: in vivo, read-out: Vdss. Type of series: ADME, organism-based, Canis lupus familiaris. Also noted: dose 1 mg/kg, route intravenous. In short, it runs like this: as §3
Series [25] can be described thus: Oral bioavailability in rat at 10 mg/kg. Type of series: ADME, organism-based. The following applies: in vivo. The procedure, abridged:
as §3

Series [26] in a line: Oral bioavailability in dog at 5 mg/kg. The format is ADME, organism-based, Canis lupus familiaris. Particulars: in vivo. The procedure, abridged: as §3
The nature of series [27]: Terminal half life in human plasma at 40 mg administered as single dose. The following applies: read-out: beta t1/2 (converted). The format is ADME, cell-free.
Series [28] can be described thus: Cmax in human plasma at 20 mg administered as single dose. Type of series: ADME, organism-based. Also noted: dose 20 mg. In short, it runs like this: as §1
The nature of series [29]: AUC (0 to infinity) in human plasma at 5 mg administered as single dose. Also noted: dose 5 mg, time infinity. Type of series: ADME, cell-free. The procedure, abridged:
as §1

For series [30], the system named is Homo sapiens. Briefly: Inhibition of HMG-CoA reductase in human assessed as decrease in AUC (0 to 72 hrs) of mevalonate level in plasma at 160 mg administered as single dose relative to control. The format is functional.

Each structure is given as a SMILES string. Where only a bound is given, the exact number is not on record here.

In the case of `CC(C)c1nc(N(C)S(C)(=O)=O)nc(-c2ccc(F)cc2)c1/C=C/[C@@H](O)C[C@@H](O)CC(=O)O` [ROSUVASTATIN], the Kp uu in series [1] was found to be 30.

In general, Cmax refers to the highest concentration seen after dosing. By AUC(0-inf) is commonly meant total exposure, with the tail of the curve extrapolated. Low values mean low exposure, high ones high exposure. What is called IC50 is the concentration needed to halve the response being measured. High values mean a need for much substance, low ones inhibition by little substance. As usually defined, the clearance is the rate of elimination divided by the concentration. For orientation: bioavailability means dose-corrected exposure relative to a reference, in per cent. Low readings indicate little systemic uptake, high ones much systemic uptake. With `O=C([O-])C[C@H](O)C[C@H](O)CCn1c(-c2ccc(F)cc2)nc(C(=O)NCc2cccc(F)c2)c1C1CC1.[Na+]`, the dose excreted at 24 h in [2] is under 1%. Besides, the Cmax in [3] was 2.25 ng/mL; in series [4], 44.1 ng/mL. The AUC(0-inf) in series [5] worked out at 6.27 ng·h/mL. The results for the fCmax with Plasma [6] and with Rattus norvegicus [18] were 0.653 ng/mL and 2 ng/mL, respectively. For the same molecule, the fAUC with Plasma [7] was 1.81 ng·h/mL; with Plasma [8], 0.786 ng·h/mL; in the series with Plasma [9] it was 7.89 ng·h/mL; in the series with Rattus norvegicus [14], 83 ng·h/mL; with Rattus norvegicus [15], 2.7 ng·h/mL; in the series on Canis familiaris [16] it was 293 ng·h/mL. Also, the fAUC in the series with Canis familiaris [17] amounted to 51 ng·h/mL. Moreover, the “inhibition (INH)” value with Homo sapiens [10] is on record as -39%; with Homo sapiens [11], -19%; in the series with Homo sapiens [12], -17%. In addition, in [13], the midpoint of inhibition, the IC50, lay at 1.2 nM. The clearance in [19] is 39 mL/min/kg; in [20] it was 25 mL/min/kg. Besides, the half-life was 25.8 min in series [21], 16.2 min in series [22] and 193 min in [27]. The Vd in [23] amounted to 0.17 L/kg; in [24] it was 0.1 L/kg. Besides, the bioavailability in series [25] is 0.3%; in [26] it was 2.2%. Also, the Kp uu in series [1] amounted to 41.

On to `Cc1ccc(CNC(=O)c2nn(-c3ccc(F)cc3)c(CC[C@@H](O)C[C@@H](O)CC(=O)O)c2C(C)C)cc1`, for which the dose excreted at 24 h in [2] came to 12%. Moreover, the Cmax in [28] came out at 740 ng/mL; in series [3], 1770 ng/mL. Further, the AUC(0-inf) was 434 ng·h/mL in [29] and 5110 ng·h/mL in series [5]. For the same molecule, the figures for the fCmax in the series with Plasma [6] and with Rattus norvegicus [18] were 90.3 ng/mL and 1.3 ng/mL, respectively. Besides, the fAUC was determined as 261 ng·h/mL in the series on Plasma [7]; 10 ng·h/mL with Rattus norvegicus [14]; 6.4 ng·h/mL with Rattus norvegicus [15]; 28 ng·h/mL with Canis familiaris [16]; 64 ng·h/mL in the series on Canis familiaris [17]. The “inhibition (INH)” value in the series with Homo sapiens [10] was -41%; with Homo sapiens [11], -3%; in the series with Homo sapiens [30], -24%. The same molecule yielded a 50% inhibitory concentration (IC50) in series [13] of 1 nM. The values for the clearance in series [19] and in series [20] were 27 mL/min/kg and 19 mL/min/kg, respectively. The half-life is 20.4 min in series [21], 46.8 min in series [22] and 514 min in [27]. The Vd in series [23] worked out at 0.14 L/kg; in series [24], 0.1 L/kg. Further, the bioavailability in series [25] turned out to be 6%; in series [26], 44%.
